Bioassay records as filed in PubChem.
A selection: hits, their analogues and other compounds. The true share with any hit is near 2.9%.
S100A4 MyoIIA – inhibitors of S100A4-myosin IIA peptide binding, primary screen, biochemical, fluorescence polarization, TAMRA-MyoIIA peptide; inhibition, % at 10.7 µM; actives 0.14% (n = 360,000); AID 652163, 2013;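 active means mean inhibition of at least 70% across replicates, with every replicate also reaching that level; inconclusive means mean inhibition reaches 70% but some replicates fall short; inactive means mean inhibition below 70%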
Target sequence (P26447 whole entry, looked up): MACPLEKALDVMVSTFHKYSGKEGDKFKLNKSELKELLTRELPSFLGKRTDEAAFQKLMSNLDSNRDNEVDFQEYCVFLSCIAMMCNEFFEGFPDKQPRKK
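Test system – S100A4 monomer (human) · Compound – single-point compound testing · Schedule – 5 min incubation before reading · Probe or stimulus – TAMRA-labelled myosin IIA heavy-chain peptide probe, 5 nM · Benchmarks – neutral control DMSO, positive control TFP · Medium – Calcium-containing HEPES buffer, pH 7.2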
DENV2 CPE rescue – inhibitors of DENV2 cytopathic effect, primary screen, cell-based, plate reader, single concentration | DENV2-infected cells, cytopathic effect rescue | CPE inhibition, % at 9.99 µM | actives 1.7% (n = 350,000) | AID 651640, 2012; in the data active means CPE inhibition above about 20%, passing the limit was not always enough; inconclusive means no clear call, values can overlap the other calls; tested in BHK-21 cells;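 further: 0% = median of neutral control wells and 100% = median of positive control wells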
PGC1a acetyl inh – inhibitors of PGC1a acetylation signal, primary screen, cell-based, U2OS, AlphaScreen, inhibitor mode | AID 651687, 2012 | inhibition, % at 15.6 µM | actives 0.17% (n = 350,000) | AlphaScreen anti-acetyl-lysine; with virally co-expressed GCN5 acetyltransferase;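 active means every replicate shows inhibition of at least 40%; inconclusive means mean inhibition at least 40% but some replicate below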;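 further: 0% = neutral control wells and 100% = positive control wells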
SIRT5 inh – SIRT5 desuccinylase inhibitors, primary screen, biochemical, fluorescence imaging, single point, set 5 | NAD-dependent protein deacylase sirtuin-5, mitochondrial (Homo sapiens), Q9NXA8 | inhibition, % at 15 µM | Purified SirT5, succinyl-peptide AMC, trypsin-coupled fluorescence | AID 652115, 2013 | actives 1.1% (n = 330,000); in the data active means inhibition above about 15%; inconclusive means no clear call, values can overlap the other calls
Target sequence (Q9NXA8 whole entry, looked up): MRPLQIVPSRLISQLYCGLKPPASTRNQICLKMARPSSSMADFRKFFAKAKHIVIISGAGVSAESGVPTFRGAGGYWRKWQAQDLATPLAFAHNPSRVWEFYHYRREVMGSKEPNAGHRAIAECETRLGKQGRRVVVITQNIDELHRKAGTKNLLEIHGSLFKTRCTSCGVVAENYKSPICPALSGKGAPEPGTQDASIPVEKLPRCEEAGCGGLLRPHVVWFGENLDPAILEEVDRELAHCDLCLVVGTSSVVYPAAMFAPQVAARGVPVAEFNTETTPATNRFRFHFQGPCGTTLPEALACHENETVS
Statin myotox sup – suppressors of statin myotoxicity in C2C12 myotubes, primary screen, cell-based, single point, plate reader. C2C12 myotubes + simvastatin, ATP luminescence, 48 h; scaled: DMSO 0, geranylgeraniol control 100. rescue of ATP level, % at 7.49 µM. actives 0.78% (n = 330,000). AID 602340, 2012;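 active means mean ATP rescue above about 67%, or every replicate alone reaching that limit, limit read from the data, passing the limit was not always enough; inconclusive means no clear call, values can overlap the other calls; inactive means mean under the limit and some replicate under it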;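 further: myotubes were challenged with 10 µM simvastatin during compound exposure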
The depositor's hits bear a star; u = inconclusive; x = not tested or not shown.

SMILES | S100A4 MyoIIA | DENV2 CPE rescue | PGC1a acetyl inh | SIRT5 inh | Statin myotox sup
CN(C)CC(=O)Nc1ccc2c(c1)[C@@H]1C[C@@H](CC(=O)NCc3cc(F)ccc3F)O[C@@H](CO)[C@@H]1O2 | 8 | -2 | 0 | -4 | 0
CC1(C)CCC(=O)N2CC[C@H]3c4cc5ccccc5nc4C[C@@H]1[C@H]32 | 5 | 17 | 11 | -1 | 99*
CCCCCCSc1cc(-c2nc3cnccn3c2NCCCC)ccc1OC | -31 | x | -7 | 27* | 12
O=C1CN(S(=O)(=O)Cc2ccccc2)C[C@@H]2[C@@H](c3ccc(C#Cc4ccc(F)cc4)cc3)[C@H](CO)N12 | -14 | -5 | -4 | 9 | x
CC1CCN(S(=O)(=O)N2CCC(C(=O)N3CCC(N(C)CC4CCCO4)CC3)CC2)CC1 (centres undefined) | -1 | u | -4 | 18* | -9
Cc1noc(C)c1NC(=O)Nc1cccc2c1O[C@@H](CN(C)S(=O)(=O)c1ccc(Cl)cc1)[C@H](C)CN([C@@H](C)CO)C2=O | -2 | 7 | 4 | -1 | -42
CCNC(=O)C[C@H]1CC[C@H]2[C@@H](COc3ccc(NS(=O)(=O)c4ccccc4C)cc3C(=O)N2C)O1 | -9 | 18 | 5 | 18* | -1
COc1ccc(C(=O)Nc2n[nH]c(-c3ccncc3)n2)cc1 | x | x | 5 | x | 107*
C[C@H]1CN([C@@H](C)CO)C(=O)c2cc(NS(=O)(=O)c3ccc(F)cc3)ccc2O[C@H]1CN(C)C(=O)Nc1ccccc1 | -4 | 27* | -13 | -1 | 3
C=CCn1c(=O)/c(=C\c2ccsc2)s/c1=C(/C#N)C(=O)NCCN1CCOCC1 | x | x | -2 | x | 112*
COC(=O)C[C@@H]1C[C@@H]2c3cc(N(C)C)ccc3O[C@@H]2[C@@H](CO)O1 | 5 | 1 | 3 | 4 | -1
CCN(CC)C(=O)[C@H]1CC(CC(=O)NC/C=C(\C)CCC=C(C)C)C(=O)N2CCc3c([nH]c4ccc(OC)cc34)[C@]12C (some centres undefined) | 0 | 40* | -6 | -2 | -10
O=[N+]([O-])c1ccc(N2CCCCC2)s1 | -3 | 8 | -10 | 3 | 125*
COc1cccc(NC(=O)N(C)C[C@H]2Oc3ncc(C#Cc4cccnc4)cc3C(=O)N([C@H](C)CO)C[C@@H]2C)c1 | -2 | -13 | 8 | 7 | -6
Oc1ccc(Cl)cc1C1=NNC(c2cccs2)C1 (centres undefined) | -2 | -4 | -6 | 1 | 149*
CO[C@H]1CN(C)C(=O)c2ccc(NC(=O)C3CCCCC3)cc2OC[C@@H](C)N(Cc2nccs2)C[C@@H]1C | 130* | -5 | x | 5 | 0
C[C@H](CO)N1C[C@H](C)[C@@H](CN(C)Cc2ccc(C(=O)O)cc2)Oc2ccc(NC(=O)Cc3cn(C)c4ccccc34)cc2CC1=O | 40 | 2 | 1 | 5 | x
COc1cc(C(=O)Nc2ccc3c(c2)OCO3)ccc1-n1cnnn1 | x | x | -11 | x | -11
O=C(COn1nnc2ccc(Cl)cc21)NC12CC3CC(CC(C3)C1)C2 | x | x | 85* | x | x
COc1ccccc1NC(=O)c1ccc(S(=O)(=O)N2CCOCC2)cc1 | x | x | -3 | x | -1
CN(C)C(CNC(=O)NC1CCCCC1)c1cccnc1 (centres undefined) | x | x | -2 | x | 107*
COc1ccc(CCN2CC(=O)N3CCc4ccc(N5CCOCC5)cc4C3CC2=O)cc1OC (centres undefined) | 11 | u | x | 3 | x
C[C@H]1CN([C@@H](C)CO)S(=O)(=O)c2ccc(C#CC3CC3)cc2O[C@@H]1CN(C)C(=O)Nc1cc(F)ccc1F | x | x | -1 | x | -14
C[C@H](CO)N1C[C@H](C)[C@H](CN(C)Cc2ccc(-c3ccccc3)cc2)OCc2ccccc2-c2ccccc2C1=O | 0 | 5 | -22 | 19* | x
CC(C)C[C@H]1CNC(=S)N1CC1CCCN1C[C@H](Cc1ccccc1)N1C[C@H](Cc2ccc(O)cc2)N(CC2CCCCCC2)C1=S (some centres undefined) | 0 | -4 | 51* | 2 | 3
SMILES | S100A4 MyoIIA | DENV2 CPE rescue | PGC1a acetyl inh | SIRT5 inh | Statin myotox sup
O=C(CN1CCC(c2nc3ccccc3s2)CC1)NCc1ccccc1 | x | x | 3 | x | 113*
CCOC(=O)C1(Cc2ccccc2C)CCCN(C(=O)c2ccccn2)C1 (centres undefined) | 1 | 0 | 1 | -1 | 16
O=C1CN(Cc2ccccc2)C[C@@H]2[C@H](c3ccc(-c4ccccc4)cc3)[C@H](CO)N12 | -39 | 1 | 18 | 22* | x
CCCc1cn(CC[C@@H]2CC[C@H](NC(=O)Nc3ccccc3F)[C@@H](CO)O2)nn1 | 4 | 2 | 2 | 1 | 1
CC(=O)Nc1cccc2ncccc12 | 0 | 32* | 3 | x | x
O=C(NC1CCCCC1)N1CC(=O)N2[C@@H](CO)[C@H](c3ccc(/C=C/c4ccccc4)cc3)[C@@H]2C1 | 2 | -11 | -9 | 1 | x
C[C@@H]1CN([C@H](C)CO)C(=O)Cc2cc(NC(=O)Cc3ccccc3)ccc2O[C@H]1CN(C)Cc1ccc(Cl)c(Cl)c1 | -9 | 27* | 5 | -5 | 45
Cc1ccc(Nc2cc(=O)[nH]c(=O)[nH]2)c(C)c1 | x | x | 5 | x | 121*
Cc1noc(C)c1NC(=O)N(C)C[C@@H]1OCCCC[C@@H](C)Oc2ccc(NC(=O)C3CCCCC3)cc2C(=O)N([C@@H](C)CO)C[C@@H]1C | 3 | 25* | 1 | 0 | x
CS(=O)(=O)N1[C@H](CO)[C@@H](c2ccccc2)C12CN(C(=O)C1CC1)C2 | 6 | -4 | 9 | 1 | x
CC1OC(CCc2cccc(Cl)c2)Cc2[nH]c(=S)[nH]c(=O)c21 (centres undefined) | 2 | 40* | x | x | x
Cc1ccccc1S(=O)(=O)N1C[C@H](O)COC[C@@H]2O[C@@H](CC(=O)O)CC[C@H]21 | 4 | 1 | 4 | 2 | 12
Cc1ccc(S(=O)(=O)Nc2ccc3c(c2)C(=O)N([C@H](C)CO)C[C@@H](C)[C@@H](CN(C)C(=O)Nc2ccc4c(c2)OCO4)O3)cc1 | x | x | -16 | x | -2
COc1cccc(C#Cc2ccc3c(c2)[C@H]2[C@H](CCN2S(=O)(=O)c2ccc(C)cc2)[C@H](CO)N3)c1 | -8 | 1 | -16 | 1 | x
O=C(/C=C/c1ccc(Cl)cc1Cl)NC(=S)Nc1ccccn1 | x | x | 26 | x | 1
